ChEMBL document CHEMBL5247578, “Effective synthesis of benzimidazoles-imidazo[1,2-a]pyrazine conjugates: A comparative study of mono-and bis-benzimidazoles for antitumor activity” (Eur J Med Chem, 2019)

Assays:
Albumin = Albumin (Bos taurus, UniProt P02769); experiment: Binding affinity to bovine serum albumin assessed as Stern-Volmer quenching constant by fluorescence spectroscopic method; conditions: cattle
DU-145 = experiment: Antiproliferative activity against human DU-145 cells assessed as cell growth at 0.000001 M incubated for 48 hrs by SRB assay relative to control; format: functional; conditions: read-out: Activity
In short: (§1)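 NCI-60 five-dose screen (10^-4 to 10^-8 M). Cells grown in RPMI 1640 with 5% FBS and 2 mM L-glutamine, plated at 5,000-40,000 cells/well and preincubated 24 h. Drug given from DMSO stock, then 48 h at 37 °C, 5% CO2. For adherent lines, cells fixed with cold TCA, SRB-stained and read at 515 nm. Percent growth taken against time-zero and untreated control.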

CAKI-1 = experiment: Antiproliferative activity against human CAKI-1 cells assessed as cell growth at 0.00001 M incubated for 48 hrs by SRB assay relative to control; format: functional; conditions: read-out: Activity
In short: (§2)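 NCI-60 five-dose screen over 10^-4–10^-8 M (10-fold dilutions). Cells grown in RPMI 1640 with 5% FBS and 2 mM L-glutamine, seeded at 5,000–40,000 cells/well and preincubated 24 h. Drug from DMSO stock, 48 h at 37 °C, 5% CO2. Adherent cells TCA-fixed and stained with 0.4% SRB; A515 read. Percent growth = (Ti−Tz)/(C−Tz)×100, or (Ti−Tz)/Tz×100 when Ti<Tz.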

EKVX = experiment: Antiproliferative activity against human EKVX cells assessed as cell growth inhibition by measuring lethal concentration incubated for 48 hrs by sulforhodamine B assay; format: functional; conditions: read-out: LC50 (the source's name)
786-0 = experiment: Growth inhibition against human 786-0 cells incubated for 48 hrs by sulforhodamine B assay; format: functional
SF-268 = experiment: Antiproliferative activity against human SF-268 cells assessed as cell growth at 0.000001 M incubated for 48 hrs by SRB assay relative to control; format: functional; conditions: read-out: Activity
PC-3 = experiment: Growth inhibition against human PC-3 cells incubated for 48 hrs by sulforhodamine B assay; format: functional
SF-539 [1] = experiment: Antiproliferative activity against human SF-539 cells assessed as cell growth at 0.0001 M incubated for 48 hrs by SRB assay relative to control; format: functional; conditions: read-out: Activity
MCF7 [2] = experiment: Growth inhibition against human MCF7 cells assessed as total growth inhibitory concentration incubated for 48 hrs by sulforhodamine B assay; format: functional
NCI/ADR-RES = experiment: Antiproliferative activity against human NCI/ADR-RES cells assessed as cell growth at 0.00000001 M incubated for 48 hrs by SRB assay relative to control; format: functional; conditions: dose 10 nM, read-out: Activity
Calf thymus DNA = experiment: Binding affinity to calf thymus DNA assessed as binding constant by Benesi-Hildebrand equation based UV-vis spectrophotometric method; format: nucleic-acid assay; conditions: Bos taurus
M14 [3] = experiment: Antiproliferative activity against human M14 cells assessed as cell growth at 0.00000001 M incubated for 48 hrs by SRB assay relative to control; format: functional; conditions: dose 10 nM, read-out: Activity
NCI-H460 = experiment: Antiproliferative activity against human NCI-H460 cells assessed as cell growth inhibition by measuring lethal concentration incubated for 48 hrs by sulforhodamine B assay; format: functional; conditions: read-out: LC50 (the source's name)
OVCAR-5 = experiment: Antiproliferative activity against human OVCAR-5 cells assessed as cell growth at 0.000001 M incubated for 48 hrs by SRB assay relative to control; format: functional; conditions: read-out: Activity
OVCAR-8 = experiment: Antiproliferative activity against human OVCAR-8 cells assessed as cell growth at 0.0000001 M incubated for 48 hrs by SRB assay relative to control; format: functional; conditions: dose 100 nM, read-out: Activity
CCRF-CEM [4] = experiment: Growth inhibition against human CCRF-CEM cells incubated for 48 hrs by sulforhodamine B assay; format: functional
SK-MEL-5 [5] = experiment: Antiproliferative activity against human SK-MEL-5 cells assessed as cell growth at 0.000001 M incubated for 48 hrs by SRB assay relative to control; format: functional; conditions: read-out: Activity
Malme-3M [6] = experiment: Antiproliferative activity against human Malme-3M cells assessed as cell growth at 0.00001 M incubated for 48 hrs by SRB assay relative to control; format: functional; conditions: read-out: Activity
SF-539 [7] = experiment: Antiproliferative activity against human SF-539 cells assessed as cell growth at 0.0000001 M incubated for 48 hrs by SRB assay relative to control; format: functional; conditions: dose 100 nM, read-out: Activity
M14 [8] = experiment: Antiproliferative activity against human M14 cells assessed as cell growth at 0.00001 M incubated for 48 hrs by SRB assay relative to control; format: functional; conditions: read-out: Activity
MCF7 [9] = experiment: Antiproliferative activity against human MCF7 cells assessed as cell growth at 0.0001 M incubated for 48 hrs by SRB assay relative to control; format: functional; conditions: read-out: Activity
NCI-H322M = experiment: Antiproliferative activity against human NCI-H322M cells assessed as cell growth at 0.0000001 M incubated for 48 hrs by SRB assay relative to control; format: functional; conditions: dose 100 nM, read-out: Activity
A498 = experiment: Growth inhibition against human A498 cells assessed as total growth inhibitory concentration incubated for 48 hrs by sulforhodamine B assay; format: functional
IGROV-1 = experiment: Antiproliferative activity against human IGROV-1 cells assessed as cell growth inhibition by measuring lethal concentration incubated for 48 hrs by sulforhodamine B assay; format: functional; conditions: read-out: LC50 (the source's name)
HT-29 = experiment: Antiproliferative activity against human HT-29 cells assessed as cell growth at 0.00000001 M incubated for 48 hrs by SRB assay relative to control; format: functional; conditions: dose 10 nM, read-out: Activity; in short: as §1
Malme-3M [10] = experiment: Antiproliferative activity against human Malme-3M cells assessed as cell growth inhibition by measuring lethal concentration incubated for 48 hrs by sulforhodamine B assay; format: functional; conditions: read-out: LC50 (the source's name)
SK-MEL-5 [11] = experiment: Antiproliferative activity against human SK-MEL-5 cells assessed as cell growth at 0.0000001 M incubated for 48 hrs by SRB assay relative to control; format: functional; conditions: dose 100 nM, read-out: Activity
HCT-15 = experiment: Antiproliferative activity against human HCT-15 cells assessed as cell growth at 0.00001 M incubated for 48 hrs by SRB assay relative to control; format: functional; conditions: read-out: Activity; in short: as §1
CCRF-CEM [12] = experiment: Growth inhibition against human CCRF-CEM cells assessed as total growth inhibitory concentration incubated for 48 hrs by sulforhodamine B assay; format: functional
UACC-257 = experiment: Antiproliferative activity against human UACC-257 cells assessed as cell growth at 0.000001 M incubated for 48 hrs by SRB assay relative to control; format: functional; conditions: read-out: Activity
RPMI-8226 = experiment: Antiproliferative activity against human RPMI-8226 cells assessed as cell growth at 0.000001 M incubated for 48 hrs by SRB assay relative to control; format: functional; conditions: read-out: Activity
CCRF-CEM [13] = experiment: Antiproliferative activity against human CCRF-CEM cells assessed as cell growth inhibition by measuring lethal concentration incubated for 48 hrs by sulforhodamine B assay; format: functional; conditions: read-out: LC50 (the source's name)
A549 = experiment: Antiproliferative activity against human A549 cells assessed as cell growth at 0.0000001 M incubated for 48 hrs by SRB assay relative to control; format: functional; conditions: dose 100 nM, read-out: Activity; in short: as §2
Malme-3M [14] = experiment: Antiproliferative activity against human Malme-3M cells assessed as cell growth at 0.0001 M incubated for 48 hrs by SRB assay relative to control; format: functional; conditions: read-out: Activity
COLO 205 = experiment: Antiproliferative activity against human COLO 205 cells assessed as cell growth at 0.0000001 M incubated for 48 hrs by SRB assay relative to control; format: functional; conditions: dose 100 nM, read-out: Activity; in short: as §2

Chain of Albumin (P02769 whole entry): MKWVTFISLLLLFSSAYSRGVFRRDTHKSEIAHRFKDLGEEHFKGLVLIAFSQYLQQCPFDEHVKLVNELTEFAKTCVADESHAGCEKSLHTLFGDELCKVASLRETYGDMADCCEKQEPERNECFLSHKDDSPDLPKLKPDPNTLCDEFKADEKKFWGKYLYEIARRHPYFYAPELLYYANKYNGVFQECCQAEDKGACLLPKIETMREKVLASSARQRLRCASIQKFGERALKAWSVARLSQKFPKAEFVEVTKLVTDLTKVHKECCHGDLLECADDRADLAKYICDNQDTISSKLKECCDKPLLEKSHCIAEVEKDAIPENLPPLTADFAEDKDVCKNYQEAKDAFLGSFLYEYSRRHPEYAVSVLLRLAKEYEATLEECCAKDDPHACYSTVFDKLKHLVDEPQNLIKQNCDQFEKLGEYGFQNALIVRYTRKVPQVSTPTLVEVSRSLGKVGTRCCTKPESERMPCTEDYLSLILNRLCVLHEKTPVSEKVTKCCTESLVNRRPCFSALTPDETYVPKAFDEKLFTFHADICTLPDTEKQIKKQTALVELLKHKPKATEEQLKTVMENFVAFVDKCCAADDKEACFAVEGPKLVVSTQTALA

| Structure (SMILES) | KSV (Albumin) | growth at 1 µM (DU-145) | growth at 10 µM (CAKI-1) | CC50 (EKVX) | GI50 (786-0) | growth at 1 µM (SF-268) | GI50 (PC-3) | growth at 100 µM (SF-539 [1]) | TGI (MCF7 [2]) | growth at 0.01 µM (NCI/ADR-RES) | Kb (Calf thymus DNA) | growth at 0.01 µM (M14 [3]) | CC50 (NCI-H460) | growth at 1 µM (OVCAR-5) | growth at 0.1 µM (OVCAR-8) | GI50 (CCRF-CEM [4]) | growth at 1 µM (SK-MEL-5 [5]) | growth at 10 µM (Malme-3M [6]) | growth at 0.1 µM (SF-539 [7]) | growth at 10 µM (M14 [8]) | also measured |
| --- | --- | --- | --- | --- | --- | --- | --- | --- | --- | --- | --- | --- | --- | --- | --- | --- | --- | --- | --- | --- | --- |
| COc1ccc(-c2cn3ccnc3c(-c3ccc4ncn(C5CCCCC5)c4c3)n2)cc1 | 1.16 10^5/M | 51% | 25% | > 100 µM | 0.527 µM | 65% | 0.621 µM | -19% | > 100 µM | 100% | 3.34 10^4/M | 99% | > 100 µM | 75% | 106% | 1.64 µM | 41% | 51% | 97% | 9% | growth at 100 µM (MCF7 [9]): 24%; growth at 0.1 µM (NCI-H322M): 90%; TGI (A498): > 100 µM; CC50 (IGROV-1): > 100 µM; growth at 0.01 µM (HT-29): 94%; CC50 (Malme-3M [10]): > 100 µM; growth at 0.1 µM (SK-MEL-5 [11]): 100%; growth at 10 µM (HCT-15): 9%; TGI (CCRF-CEM [12]): > 100 µM; growth at 1 µM (UACC-257): 69%; growth at 1 µM (RPMI-8226): 86%; CC50 (CCRF-CEM [13]): > 100 µM; growth at 0.1 µM (A549): 103%; growth at 100 µM (Malme-3M [14]): 49%; growth at 0.1 µM (COLO 205): 102% |
| c1ccc(Cn2cnc3ccc(-c4nc(-c5ccc6c(c5)ncn6C5CCCCC5)cn5ccnc45)cc32)cc1 | 1.14 10^5/M | 93% | 17% | > 100 µM | 0.799 µM | 82% | 1.97 µM | -38% | > 100 µM | 100% | 3.18 10^4/M | 87% | > 100 µM | 89% | 114% | 2.18 µM | 80% | -10% | 92% | -25% | growth at 100 µM (MCF7 [9]): 8%; growth at 0.1 µM (NCI-H322M): 91%; TGI (A498): 3.57 µM; CC50 (IGROV-1): > 100 µM; growth at 0.01 µM (HT-29): 99%; CC50 (Malme-3M [10]): > 100 µM; growth at 0.1 µM (SK-MEL-5 [11]): 106%; growth at 10 µM (HCT-15): -13%; TGI (CCRF-CEM [12]): > 100 µM; growth at 1 µM (UACC-257): 112%; growth at 1 µM (RPMI-8226): 55%; CC50 (CCRF-CEM [13]): > 100 µM; growth at 0.1 µM (A549): 109%; growth at 100 µM (Malme-3M [14]): 23%; growth at 0.1 µM (COLO 205): 99% |
